This note sets out measurements from ChEMBL document CHEMBL1153527, “Discovery of a novel series of quinolone and naphthyridine derivatives as potential topoisomerase I inhibitors by scaffold modification” (J Med Chem, 2009).

Values after ≈ are worked out from the molar mass of the structure shown. Active and inactive are the calls of the source. The calls are words filed in the database; no cut-off is given here.

For experiment [1], the system named is HT-29. Description: Induction of apoptosis in human HT-29 cells assessed as decrease in accumulation at G0/G1 phase at 1 uM after 48 hrs by flow cytometry. Type of experiment: functional, cell-based. In short, it runs like this:
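HT-29 cells were exposed to vehicle or 1, 5 or 10 μM compound for 6, 12, 24 or 48 h. Floating and attached cells were collected, fixed in 70% ethanol and treated with 0.1% Triton X-100. They were stained with PI at 50 μg/mL plus RNaseA at 50 μg/mL for 30 min at room temperature in the dark. FL2 DNA content was read on 10000 cells by flow cytometry. The sub-G1 fraction was taken as apoptotic.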

The subject of experiment [2] is SK-OV-3. Description: Induction of apoptosis in human SKOV3 cells assessed as apoptotic cells at 10 ug/mL after 24 hrs by annexin V/propidium iodide-based flow cytometry. The class given is functional. The method in brief:
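SKOV-3 or HT-29 cells (1-5 × 10^6 cells/mL) were incubated with 0, 5 or 10 μg/mL compound for 24 h. They were then washed and stained with EGFP-Annexin V/PI and analysed immediately by flow cytometry. Annexin V+/PI− cells were scored as apoptotic; PI-permeant cells were scored as necrotic.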

Experiment [3] has as its system HT-29. Description: Cytotoxicity against human HT-29 cells expressing p53 mutant after 48 hrs by SRB assay. Type of experiment: functional, cell-based. As to conditions: HT-29, 48 h. In short, it runs like this: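 Cell lines came from CCRC, Taiwan. Cells were seeded at about 5 × 10^3 per well and left overnight. They were then given serum-free medium containing 0-10 μM compound (0.08-10 μM serial dilutions) for 48 h at 37 °C. Cells were fixed with TCA (10% final), stained with SRB (0.4% final), and the dye was dissolved in 10 mM Tris with A515 read. IC50 was taken from a fitted log concentration-response curve.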
Background: In SRB staining, fixed cells bind dye roughly in proportion to their protein.

In experiment [4] the test system is K562. Description: Cytotoxicity against p53-deficient human K562 cells after 48 hrs by SRB assay. The class given is functional, cell-based. The note with it: K562, 48 h.
Experiment [5] relates to HT-29. Description: Cytotoxicity against human HT-29 cells after 48 hrs by MTT assay. Type of experiment: functional, cell-based. The note with it: HT-29, 48 h. In short, it runs like this:
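Cells were seeded at about 5 × 10^3 per well, then given serum-free medium containing 0-10 μM test compound for 48 h at 37 °C. MTT was added at 0.5 mg/mL final for 4 h at 37 °C. Formazan was dissolved in DMSO and OD570 read. IC50 values (50% cell death) came from a fitted log concentration-response curve.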

Experiment [6] concerns HT-29. Description: Reduction in topoisomerase 1 expression in human HT-29 cells by immunocytochemistry. The class given is functional, cell-based. The method in brief:
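HT-29 and SKOV-3 cells were grown on slides and treated with compound at several concentrations, with an untreated control. Cells were fixed and permeabilised, and endogenous peroxidase was quenched with 0.3% H2O2/methanol. After blocking with 10% goat serum, slides were stained with anti-Top I (1:100, 10 h), then biotinylated secondary and avidin-biotin-HRP, and developed with DAB.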

The target of experiment [7] is T1, DNA topoisomerase 1 (Homo sapiens) (UniProt P11387).
T1 sequence (whole entry): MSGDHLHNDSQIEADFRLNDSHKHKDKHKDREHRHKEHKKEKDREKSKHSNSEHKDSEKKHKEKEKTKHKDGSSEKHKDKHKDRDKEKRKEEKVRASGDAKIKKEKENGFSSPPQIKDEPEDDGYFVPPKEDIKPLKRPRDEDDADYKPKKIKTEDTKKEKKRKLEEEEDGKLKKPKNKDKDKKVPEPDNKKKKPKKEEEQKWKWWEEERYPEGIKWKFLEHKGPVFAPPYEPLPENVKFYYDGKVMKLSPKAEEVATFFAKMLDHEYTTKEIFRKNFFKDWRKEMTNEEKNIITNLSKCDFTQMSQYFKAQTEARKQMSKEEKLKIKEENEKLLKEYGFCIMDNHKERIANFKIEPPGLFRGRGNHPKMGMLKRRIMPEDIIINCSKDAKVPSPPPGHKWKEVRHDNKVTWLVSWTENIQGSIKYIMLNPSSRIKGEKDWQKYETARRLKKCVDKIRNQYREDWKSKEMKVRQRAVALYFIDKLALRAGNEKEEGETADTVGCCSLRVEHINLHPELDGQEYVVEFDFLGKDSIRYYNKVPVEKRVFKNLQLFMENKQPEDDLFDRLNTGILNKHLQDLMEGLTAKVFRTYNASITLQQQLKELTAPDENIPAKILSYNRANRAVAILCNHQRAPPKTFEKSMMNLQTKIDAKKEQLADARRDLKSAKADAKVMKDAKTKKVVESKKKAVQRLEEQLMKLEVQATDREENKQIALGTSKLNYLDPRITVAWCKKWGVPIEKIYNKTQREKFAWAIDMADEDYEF
Description: Induction of human recombinant topoisomerase 1-mediated cleavage of 32P-labeled linearized pRYG plasmid DNA at 2.5 uM after 30 mins by agarose gel electrophoresis. In short, it runs like this:
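Recombinant human Top I was incubated with HindIII-linearised pRYG plasmid, 3'-end-labelled with [α-32P]dCTP by Klenow fill-in (about 100000 cpm per reaction). Reactions were stopped with SDS and proteinase K at 45 °C, alkali-denatured, run on a 1% agarose gel and autoradiographed.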

By GI50 is commonly meant the concentration at which growth is held to half of that of the control. Low values mean greater sensitivity of the cells, high ones lower sensitivity of the cells. For orientation: IC50 means the concentration that gives 50% inhibition. Low values mean greater potency in that assay, high ones weaker potency in that assay.

With `CCn1cc(-c2nc3ccc([N+](=O)[O-])cc3o2)c(=O)c2cc(F)c(N3CCNC(C)C3)c(F)c21` (stereo not drawn), the outcome in experiment [1] and in experiment [7] was Active. For the same compound, the results for the Activity in experiment [2] and in experiment [6] were 13.6% and “Dose-dependent effect”, respectively. In experiment [3], the GI50 was found to be 1 µM. In addition, the IC50 in experiment [3] amounted to 5.5 µM; in experiment [4] it was 4.6 µM; in experiment [5] it was 0.37 µg/mL (≈ 0.788 µM).
